How the values were obtained:
[1] = target: Mitogen-activated protein kinase 9 (Homo sapiens) (UniProt P45984); assay: Inhibition of recombinant human flag-tagged JNK2-beta-2 at 10000 nM; format: functional
How it was run: (§1)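 Kinase assay with recombinant human FLAG-tagged JNK2β fusion protein phosphorylating GST-ATF2. Phosphorylated GST-ATF2 detected by HTRF.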

[2] = target: Mitogen-activated protein kinase 11 (Mus musculus, UniProt Q9WUI1); assay: Displacement of [gamma-33P]-ATP binding from active recombinant murine FLAG-Mitogen-activated protein kinase p38 beta fusion protein (GST-ATF2)
How it was run: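 Filter-plate binding assay of compound competing with [γ-33P]ATP on active recombinant murine FLAG-tagged p38 fusion protein, with GST-ATF2. IC50 values are the average of two or more separate assays. Repeat determinations differed by ±20% on average.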

[3] = target: Mitogen-activated protein kinase 14 (Mus musculus, UniProt P47811); assay: Tested in vitro for filter plate binding versus gamma-[33P]ATP in active recombinant murine FLAG-P38 alpha fusion protein (GST-Activating transcription factor-2).
MAP kinase p38 [4] = target: T1, MAP kinase p38 (Homo sapiens, UniProt O15264+Q15759+Q16539+P53778); assay: Inhibition of LPS-induced p38-related Tumor necrosis factor alpha release by THP-1 cells at 4000 nM; format: functional, cell-based
[5] = target: Mitogen-activated protein kinase 9 (Homo sapiens) (UniProt P45984); assay: Inhibition of recombinant human flag-tagged JNK2-beta-2 at 5000 nM; format: functional; how it was run: as §1
[6] = target: Mitogen-activated protein kinase 11 (Mus musculus) (UniProt Q9WUI1); assay: Displacement of [gamma-33P]-ATP from recombinant murine Mitogen-activated protein kinase p38 beta at 5000 nM
MAP kinase p38 [7] = target: T1, MAP kinase p38; assay: Inhibition of Tumor necrosis factor alpha release from LPS-induced THP-1 cells by ELISA; format: functional, cell-based
How it was run: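 Human THP-1 monocytic cells stimulated with LPS. Human TNFα in the cell supernatant measured by ELISA.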

MAP kinase p38 [8] = target: T1, MAP kinase p38; assay: Inhibition of LPS-induced p38-related Tumor necrosis factor alpha release in human whole blood; format: functional, tissue-based
[9] = target: Mitogen-activated protein kinase 14 (Mus musculus) (UniProt P47811); assay: Inhibition of [gamma-33P]-ATP binding to recombinant murine p38 alpha at 100 nM
[10] = target: Mitogen-activated protein kinase 9 (Homo sapiens) (UniProt P45984); assay: Inhibition of recombinant human flag-tagged JNK2-beta-2 at 1000 nM; format: functional; how it was run: as §1
[11] = target: Mitogen-activated protein kinase 11 (Mus musculus) (UniProt Q9WUI1); assay: Displacement of [gamma-33P]-ATP from recombinant murine Mitogen-activated protein kinase p38 beta at 100 nM
Mus musculus [12] = assay: Tested ex vivo for MAPKAP plasma concentration at 1 hr after dosing; format: functional, organism-based
How it was run: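 BALB/c mice (n = 5) given 3 mg/kg ip in DMSO/EtOH/PEG400/saline (10:10:60:20); blood drawn 1 h post-dose. Plasma level determined by bioassay: serial plasma dilutions run in the p38 inhibition assay, and the compound's free p38 IC50 multiplied by 1/(plasma dilution giving 50% inhibition, EC50).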

Mus musculus [13] = assay: (§2) Ex vivo inhibition of Mitogen activated protein kinase activated protein 1 hr after 3 mg/kg dose; format: functional, organism-based; set-up: dose 3 mg/kg
How it was run: (§3)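 BALB/c mice (n = 5 per compound) dosed ip at 3 mg/kg in DMSO/EtOH/PEG400/saline (10:10:60:20). Blood collected 1 h after dosing and murine MAPKAP activity measured ex vivo as % inhibition. Significance versus vehicle assessed at p < 0.05.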

Mus musculus [14] = species on record: Mus musculus; assay: Tested ex vivo for MAPKAP inhibition, activity expressed as plasma concentration; format: functional, organism-based
How it was run: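 Mice dosed ip at 3 mg/kg and plasma taken 1 h after dosing. Plasma compound level determined by bioassay: plasma was diluted in the p38 inhibition assay to find the dilution giving 50% inhibition (EC50). Concentration = free-compound p38 IC50 × 1/dilution factor.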

[15] = as §2; format: functional; settings: Mus musculus; how it was run: as §3
MAP kinase p38 [16] = target: T1, MAP kinase p38; assay: Inhibition of LPS-induced p38-related Tumor necrosis factor alpha release in human whole blood at 4000 nM; format: functional, tissue-based

Sequence of Mitogen-activated protein kinase 14 (P47811 whole entry, the tested form may be a part): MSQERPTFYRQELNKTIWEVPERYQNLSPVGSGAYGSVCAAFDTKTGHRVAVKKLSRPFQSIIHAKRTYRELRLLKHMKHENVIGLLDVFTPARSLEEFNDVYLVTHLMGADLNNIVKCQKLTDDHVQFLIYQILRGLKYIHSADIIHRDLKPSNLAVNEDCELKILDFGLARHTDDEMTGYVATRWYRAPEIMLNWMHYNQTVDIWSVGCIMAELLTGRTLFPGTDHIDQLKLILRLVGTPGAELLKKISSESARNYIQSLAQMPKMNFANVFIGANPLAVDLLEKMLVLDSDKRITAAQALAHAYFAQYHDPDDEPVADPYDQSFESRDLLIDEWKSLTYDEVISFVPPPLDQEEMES
Sequence of Mitogen-activated protein kinase 9 (Homo sapiens) (P45984 whole entry, looked up, the tested form may be a part): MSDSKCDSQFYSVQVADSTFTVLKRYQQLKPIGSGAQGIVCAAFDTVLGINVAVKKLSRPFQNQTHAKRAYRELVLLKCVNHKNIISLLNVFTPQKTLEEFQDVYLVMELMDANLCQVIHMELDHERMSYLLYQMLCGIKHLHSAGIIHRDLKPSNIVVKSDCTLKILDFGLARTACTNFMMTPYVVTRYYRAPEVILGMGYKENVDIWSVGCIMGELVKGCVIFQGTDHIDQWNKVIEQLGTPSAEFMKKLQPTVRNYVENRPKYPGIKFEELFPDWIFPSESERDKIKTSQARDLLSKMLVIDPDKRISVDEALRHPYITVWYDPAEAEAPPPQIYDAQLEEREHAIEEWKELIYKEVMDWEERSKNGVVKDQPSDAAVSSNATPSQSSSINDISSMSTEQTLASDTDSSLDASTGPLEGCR
Sequence of Mitogen-activated protein kinase 11 (Q9WUI1 whole entry, the tested form may be a part): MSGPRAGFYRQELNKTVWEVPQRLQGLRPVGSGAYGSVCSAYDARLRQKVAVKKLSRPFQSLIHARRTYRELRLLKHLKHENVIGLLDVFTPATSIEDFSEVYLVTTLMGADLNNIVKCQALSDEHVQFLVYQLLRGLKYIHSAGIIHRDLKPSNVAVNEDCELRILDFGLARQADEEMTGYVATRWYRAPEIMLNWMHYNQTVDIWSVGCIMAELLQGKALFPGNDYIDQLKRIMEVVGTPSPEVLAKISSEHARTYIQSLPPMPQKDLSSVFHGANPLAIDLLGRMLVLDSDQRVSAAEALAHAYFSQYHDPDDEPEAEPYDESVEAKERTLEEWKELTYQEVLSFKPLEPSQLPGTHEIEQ
Sequence of Mitogen-activated protein kinase 11 (Mus musculus) (Q9WUI1 whole entry): as the sequence (Q9WUI1 whole entry, the tested form may be a part) above
Sequence of Mitogen-activated protein kinase 14 (Mus musculus) (P47811 whole entry): as the sequence (P47811 whole entry, the tested form may be a part) above

| Compound | inhibition [1] | IC50 [2] | IC50 [3] | inhibition (MAP kinase p38 [4]) | inhibition [5] | IC50 (MAP kinase p38 [7]) | IC50 (MAP kinase p38 [8]) | also measured |
| --- | --- | --- | --- | --- | --- | --- | --- | --- |
| O=C1CCC(c2c(-c3cccc(C(F)(F)F)c3)nc3ccccn23)=NN1c1ccccc1Cl | 0% | 355 nM | 171 nM | 72% | – | – | – | – |
| O=C1CCC(c2c(-c3cccc(Cl)c3Cl)nc3ccccn23)=NN1c1c(Cl)cccc1Cl | – | – | 2000 nM | 59% | 26% | – | – | inhibition [6]: 57% |
| O=c1ccc(-c2c(-c3cccc(C(F)(F)F)c3)nc3ccccn23)nn1-c1c(Cl)cccc1Cl | 0% | – | 1000 nM | 41% | – | – | – | inhibition [6]: 50% |
| O=c1ccc(-c2c(-c3cccc(C(F)(F)F)c3)nc3ccccn23)nn1-c1ccccc1Cl | – | – | 344 nM | 48% | – | – | – | – |
| Cc1ccccc1N1N=C(c2c(-c3ccc(F)cc3Cl)nc3ccccn23)CCC1=O | – | 94 nM | 14 nM | – | 4% | 22 nM | 220 nM | – |
| O=C1CCC(c2c(-c3ccc(F)cc3Cl)nc3ccccn23)=NN1c1ccccc1Cl | 0% | 2600 nM | 208 nM | – | – | 400 nM | – | – |
| Cc1ccccc1N1N=C(c2c(-c3cccc(Cl)c3Cl)nc3ccccn23)CCC1=O | – | – | – | – | – | 170 nM | – | inhibition [9]: 36%; inhibition [10]: 0%; inhibition [11]: 33% |
| Cc1ccccc1-n1nc(-c2c(-c3ccc(F)cc3F)nc3ccccn23)ccc1=O | – | 140 nM | 26 nM | – | 15% | 68 nM | 870 nM | – |
| O=C1CCC(c2c(-c3ccc(F)cc3F)nc3ccccn23)=NN1c1c(Cl)cccc1Cl | 22% | 63 nM | 8 nM | – | – | 10 nM | 205 nM | – |
| O=c1ncn2nc(Sc3ccc(F)cc3F)ccc2c1-c1c(Cl)cccc1Cl | – | – | – | – | – | – | – | Concentration (Mus musculus [12]): 1730 nM; inhibition (Mus musculus [13]): 29% |
| O=c1ccc(-c2c(-c3ccc(F)cc3Cl)nc3ccccn23)nn1-c1ccccc1Cl | 0% | 171 nM | 76 nM | – | – | 161 nM | – | – |
| Cc1ccccc1N1N=C(c2c(-c3ccc(F)cc3F)nc3ccccn23)CCC1=O | 4% | 78 nM | 8 nM | – | – | 14 nM | 440 nM | – |
| O=C1CCC(c2c(-c3ccc(F)cc3Cl)nc3ccccn23)=NN1c1c(Cl)cccc1Cl | 0% | 670 nM | 42 nM | – | – | 180 nM | – | – |
| Cc1ccccc1-n1nc(-c2c(-c3cccc(Cl)c3Cl)nc3ccccn23)ccc1=O | 15% | 44 nM | 22 nM | – | – | 6 nM | 500 nM | – |
| O=c1ccc(-c2c(-c3ccc(F)cc3Cl)nc3ccccn23)nn1-c1c(Cl)cccc1Cl | 23% | 64 nM | 14 nM | – | – | 161 nM | – | – |
| Cc1ccccc1-n1nc(-c2c(-c3ccc(F)cc3Cl)nc3ccccn23)ccc1=O | – | 28 nM | 9 nM | – | 16% | 20 nM | 100 nM | Concentration (Mus musculus [14]): 810 nM; inhibition in vivo at 3 mg/kg [15]: 42% |
| O=c1ccc(-c2c(-c3cccc(Cl)c3Cl)nc3ccccn23)nn1-c1c(Cl)cccc1Cl | – | 890 nM | 270 nM | 65% | 14% | – | – | – |
| O=c1ccc(-c2c(-c3ccc(F)cc3F)nc3ccccn23)nn1-c1c(Cl)cccc1Cl | – | 112 nM | 22 nM | 89% | 11% | – | 1000 nM | – |
| O=c1ccc(-c2c(-c3ccc(F)cc3)nc3ccccn23)nn1-c1c(Cl)cccc1Cl | 40% | 153 nM | 49 nM | – | – | 70 nM | – | inhibition (MAP kinase p38 [16]): 60% |
